Each block holds one compound with its values, some of them ahead of it.
What was measured:
[1] = ref Tijono et al., 2013; cited from earlier work
[2] = target: hSTING Q266I (Homo sapiens, UniProt Q86WV6, H232R/Q266I); assay: IFN-β luciferase reporter assay in transfected 293T cells; assay type: cell-based; conditions: 0.18 mM DMXAA, 12 hr
Outline: (§1)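 HEK293T cells were reverse-transfected with full-length STING plasmids, expressed at moderate levels, plus IFN-β reporter constructs. […] Luciferase was read 12 hr later. Gaussia luciferase was normalized to constitutive firefly luciferase. Values are means of triplicates + SEM, representative of three independent experiments.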

[3] = target: hSTING^S162A/Q266I (Homo sapiens, UniProt Q86WV6, H232R/Q266I/S162A); assay: Cytokine/chemokine induction in STING^Gt/Gt BMDCs reconstituted with hSTING; assay type: cell-based; conditions: 50 µg/ml DMXAA, 3 hr, real-time PCR
Outline: (§2)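 STING-deficient BMDCs were derived from STINGGt/Gt mouse bone marrow cultured with GM-CSF for 10 days and plated at 1 × 10^6 cells/well. They were infected with retroviruses expressing hSTING variants, and hSTING levels were checked by western blot. […] IFNB1, CXCL10, CCL5 and IL-6 mRNA were measured by real-time PCR. Data are means ± SEM (n = 3) from one of two experiments.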

[4] = target: hSTING Q266L (Homo sapiens, UniProt Q86WV6, H232R/Q266L); assay: IFN-β luciferase reporter assay in transfected 293T cells; assay type: cell-based; conditions: 0.18 mM DMXAA, 12 hr
Outline: as §1

[5] = target: wild-type (WT) hSTING (Homo sapiens, UniProt Q86WV6, H232R); assay: ITC binding of DMXAA to STING CTD; conditions: 25°C
[6] = target: hSTING^group1 (aa 140-379) (Homo sapiens, UniProt Q86WV6, E174G/H185L/H232R/L189M/Q196R/R191S/T181M/V194G/Y182F/Y186H); assay: ITC binding of DMXAA to STING CTD; conditions: 25°C
[7] = tested on: all hSTING alleles with S162A/Q266I double substitution; assay: IFN-β luciferase reporter assay in transfected 293T cells; assay type: cell-based, human; conditions: 0.18 mM DMXAA, alleles R232, HAQ, H232, AQ, Q293
Outline: as §1

[8] = target: hSTING I235L (Homo sapiens, UniProt Q86WV6, H232R/I235L); assay: as above; assay type: cell-based; conditions: 0.18 mM DMXAA, 12 hr
Outline: as §1

[9] = target: hSTING^group2 (Homo sapiens, UniProt Q86WV6, D237N/G230I/H232R/I244V/K224M/L222R/T229N); assay: IFN-β luciferase reporter assay in transfected 293T cells; assay type: cell-based; conditions: 0.18 mM DMXAA (50 μg/ml), 12 hr
[10] = target: hSTING^G230I (Homo sapiens, UniProt Q86WV6, G230I/H232R); assay: Cytokine/chemokine induction in STING^Gt/Gt BMDCs reconstituted with hSTING; assay type: cell-based; conditions: 50 µg/ml DMXAA, 3 hr, real-time PCR
Outline: as §2

[11] = target: hSTING^group3 (Homo sapiens, UniProt Q86WV6, A300E/A302V/D297E/H232R/Q276K/Q306R/S275A/Y274D); assay: ITC binding of DMXAA to STING CTD; conditions: 25°C
[12] = target: hSTING^group134 (Homo sapiens, UniProt Q86WV6, A300E/A302V/A350V/D297E/E174G/E362R/E369D/F378L/G344N/H185L/H232R/K347M/K370Q/L189M/L346P/M357L/Q196R/Q276K/Q306R/R191S/S275A/S345A/S353P/S379I/T181M/T354P/T356V/V194G/V343M/V351A/Y182F/Y186H/Y274D); assay: IFN-β luciferase reporter assay in transfected 293T cells; assay type: cell-based; conditions: 0.18 mM DMXAA (50 μg/ml), 12 hr, versus hSTING^group1234
Outline: as §1

[13] = target: hSTING^group4 (Homo sapiens, UniProt Q86WV6, A350V/E362R/E369D/F378L/G344N/H232R/K347M/K370Q/L346P/M357L/S345A/S353P/S379I/T354P/T356V/V343M/V351A); assay: ITC binding of DMXAA to STING CTD; conditions: 25°C
[14] = target: WT hSTING (Homo sapiens, UniProt Q86WV6, H232R); assay: Cytokine/chemokine induction in STING^Gt/Gt BMDCs reconstituted with hSTING; assay type: cell-based; conditions: 50 µg/ml DMXAA, 3 hr, real-time PCR
Outline: as §2

[15] = tested on: non-small-cell lung cancer; conditions: in combination with paclitaxel and carboplatin; ref Lara et al., 2011; cited from earlier work
[16] = target: hSTING Q266V (Homo sapiens, UniProt Q86WV6, H232R/Q266V); assay: IFN-β luciferase reporter assay in transfected 293T cells; assay type: cell-based; conditions: 0.18 mM DMXAA, 12 hr
Outline: as §1

[17] = target: hSTING^S162A (Homo sapiens, UniProt Q86WV6, H232R/S162A); assay: Cytokine/chemokine induction in STING^Gt/Gt BMDCs reconstituted with hSTING; assay type: cell-based; conditions: 50 µg/ml DMXAA, 3 hr, real-time PCR
Outline: as §2

[18] = target: hSTING G166S (Homo sapiens, UniProt Q86WV6, G166S/H232R); assay: IFN-β luciferase reporter assay in transfected 293T cells; assay type: cell-based; conditions: 0.18 mM DMXAA, 12 hr
Outline: as §1

[19] = target: hSTING^S162A/G230I/Q266I (Homo sapiens, UniProt Q86WV6, G230I/H232R/Q266I/S162A); assay: Cytokine/chemokine induction in STING^Gt/Gt BMDCs reconstituted with hSTING; assay type: cell-based; conditions: 50 µg/ml DMXAA
Outline: as §2

Chain of hSTING^S162A/G230I/Q266I (Q86WV6 whole entry S162A/G230I/H232R/Q266I): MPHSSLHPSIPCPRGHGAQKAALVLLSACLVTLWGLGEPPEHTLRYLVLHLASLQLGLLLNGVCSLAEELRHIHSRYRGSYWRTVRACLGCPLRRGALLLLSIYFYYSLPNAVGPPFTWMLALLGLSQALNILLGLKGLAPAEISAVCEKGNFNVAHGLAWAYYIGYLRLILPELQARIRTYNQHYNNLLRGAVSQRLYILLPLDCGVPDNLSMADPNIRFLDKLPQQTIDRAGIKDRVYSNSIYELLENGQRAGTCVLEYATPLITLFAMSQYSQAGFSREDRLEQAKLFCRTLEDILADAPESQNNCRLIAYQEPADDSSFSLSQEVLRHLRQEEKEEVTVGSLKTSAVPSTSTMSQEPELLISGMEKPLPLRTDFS
Chain of hSTING Q266L (Q86WV6 whole entry H232R/Q266L): as the sequence (Q86WV6 whole entry S162A/G230I/H232R/Q266I) above, with A162S, I230G, I266L counted along it
Chain of hSTING^S162A/Q266I (Q86WV6 whole entry S162A/H232R/Q266I): as the sequence (Q86WV6 whole entry S162A/G230I/H232R/Q266I) above, with I230G counted along it
Chain of WT hSTING (Q86WV6 whole entry H232R): as the sequence (Q86WV6 whole entry S162A/G230I/H232R/Q266I) above, with A162S, I230G, I266Q counted along it
Chain of hSTING^group4 (Q86WV6 140-379 with the stated changes): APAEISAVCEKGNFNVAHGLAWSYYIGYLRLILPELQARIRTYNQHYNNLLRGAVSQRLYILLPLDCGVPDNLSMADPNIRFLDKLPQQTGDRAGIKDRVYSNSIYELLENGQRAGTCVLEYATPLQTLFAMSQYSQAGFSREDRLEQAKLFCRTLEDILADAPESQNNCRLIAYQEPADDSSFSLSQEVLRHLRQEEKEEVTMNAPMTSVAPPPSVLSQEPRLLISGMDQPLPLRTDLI
Chain of hSTING^group134 (Q86WV6 1-379 with the stated changes): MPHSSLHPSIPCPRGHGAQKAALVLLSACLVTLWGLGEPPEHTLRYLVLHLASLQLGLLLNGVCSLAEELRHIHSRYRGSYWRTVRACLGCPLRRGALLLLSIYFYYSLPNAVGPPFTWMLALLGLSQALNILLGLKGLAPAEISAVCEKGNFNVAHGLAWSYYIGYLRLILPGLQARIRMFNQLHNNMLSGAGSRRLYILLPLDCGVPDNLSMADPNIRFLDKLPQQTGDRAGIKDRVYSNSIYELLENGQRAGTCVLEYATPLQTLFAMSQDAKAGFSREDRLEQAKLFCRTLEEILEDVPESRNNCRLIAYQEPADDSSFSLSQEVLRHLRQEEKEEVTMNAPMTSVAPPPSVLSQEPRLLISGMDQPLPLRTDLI
Chain of hSTING^group3 (Q86WV6 140-379 H232R/Y274D/S275A/Q276K/D297E/A300E/A302V/Q306R): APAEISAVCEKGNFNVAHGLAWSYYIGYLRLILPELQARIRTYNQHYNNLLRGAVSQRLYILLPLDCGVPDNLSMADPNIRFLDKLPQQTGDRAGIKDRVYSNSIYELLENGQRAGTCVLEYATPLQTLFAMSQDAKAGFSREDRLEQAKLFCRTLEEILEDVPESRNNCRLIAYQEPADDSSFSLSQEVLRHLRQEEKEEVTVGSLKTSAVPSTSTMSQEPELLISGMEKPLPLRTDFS
Chain of hSTING I235L (Q86WV6 whole entry H232R/I235L): as the sequence (Q86WV6 whole entry S162A/G230I/H232R/Q266I) above, with A162S, I230G, I235L, I266Q counted along it
Chain of hSTING^group2 (Q86WV6 whole entry L222R/K224M/T229N/G230I/H232R/D237N/I244V): as the sequence (Q86WV6 whole entry S162A/G230I/H232R/Q266I) above, with A162S, L222R, K224M, T229N, D237N, I244V, I266Q counted along it
Chain of hSTING Q266V (Q86WV6 whole entry H232R/Q266V): as the sequence (Q86WV6 whole entry S162A/G230I/H232R/Q266I) above, with A162S, I230G, I266V counted along it
Chain of hSTING^S162A (Q86WV6 whole entry S162A/H232R): as the sequence (Q86WV6 whole entry S162A/G230I/H232R/Q266I) above, with I230G, I266Q counted along it
Chain of hSTING Q266I (Q86WV6 whole entry H232R/Q266I): as the sequence (Q86WV6 whole entry S162A/G230I/H232R/Q266I) above, with A162S, I230G counted along it
Chain of hSTING^G230I (Q86WV6 whole entry G230I/H232R): as the sequence (Q86WV6 whole entry S162A/G230I/H232R/Q266I) above, with A162S, I266Q counted along it
Chain of hSTING^group1 (aa 140-379) (Q86WV6 140-379 E174G/T181M/Y182F/H185L/Y186H/L189M/R191S/V194G/Q196R/H232R): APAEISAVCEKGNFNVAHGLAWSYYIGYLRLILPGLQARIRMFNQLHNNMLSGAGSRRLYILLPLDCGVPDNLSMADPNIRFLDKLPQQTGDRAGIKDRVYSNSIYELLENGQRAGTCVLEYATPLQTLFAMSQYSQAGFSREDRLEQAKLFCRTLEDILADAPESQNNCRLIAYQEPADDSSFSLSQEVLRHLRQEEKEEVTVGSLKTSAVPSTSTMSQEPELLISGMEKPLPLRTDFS
Chain of wild-type (WT) hSTING (Q86WV6 140-379 H232R): as the sequence (Q86WV6 140-379 H232R/Y274D/S275A/Q276K/D297E/A300E/A302V/Q306R) above, with D135Y, A136S, K137Q, E158D, E161A, V163A, R167Q counted along it
Chain of hSTING G166S (Q86WV6 whole entry G166S/H232R): as the sequence (Q86WV6 whole entry S162A/G230I/H232R/Q266I) above, with A162S, G166S, I230G, I266Q counted along it

Compound: Cc1ccc2oc3c(CC(=O)O)cccc3c(=O)c2c1 [7-methyl-XAA]
- activity in human [1]: weak yet human-active

Compound: Cc1cccc2oc3c(CC(=O)O)cccc3c(=O)c12 [8-methyl-XAA]
- activity in human [1]: weak yet human-active

- IFN-β induction [2]: conferred DMXAA sensitivity
- increase in IFN-β mRNA levels [3]: 3.1 fold
- IFN-β induction [4]: less pronounced gain
- binding to DMXAA [5]: no detectable binding
- binding to DMXAA [6]: no detectable binding
- IFN-β induction [8]: showed no effects
- IFN-β reporter response [9]: showed responsiveness to DMXAA
- increase in IFN-β mRNA levels [10]: 2.6 fold
- binding to DMXAA [11]: no detectable binding
- IFN-β reporter response [12]: strongly diminished DMXAA activation
- binding to DMXAA [13]: no detectable binding
- IFN-β mRNA upregulation [14]: did not induce the upregulation
- IFN-β induction [16]: showed no effects
- increase in IFN-β mRNA levels [17]: 2.2 fold
- IFN-β induction [18]: showed no effects
- increase in IFN-β mRNA levels ([19]; 3 hr, real-time PCR): 4.2 fold
- CXCL10 production (supernatant, ELISA) ([19]; 18 hr): highest level of CXCL10 production
Compound: Cc1ccc2c(=O)c3cccc(CC(=O)O)c3oc2c1C [DMXAA, 5,6-dimethylxanthenone-4-acetic acid]
- DMXAA responsiveness (IFN-β reporter) [7]: able to induce DMXAA responsiveness
- outcome of human phase III trials [15]: failed
- upregulation of CXCL10, CCL5, and IL-6 mRNAs ([19]; 3 hr, real-time PCR): strongest induction among the four mutants

Reference: paper PMC4381552 (Cell reports, 2014)
